According to ChEMBL document CHEMBL1156233, “Synthesis and anti-HIV activity of alkylated quinoline 2,4-diols” (Bioorg Med Chem, 2010):

Assays:
[1] = system: Human immunodeficiency virus 1; assay: Antiviral activity against Human immunodeficiency virus 1 NL4.3 infected human CEM cells expressing GFP at 21.20 uM measured up to 8 days postinfection by p24 antigen capture ELISA; format: functional; conditions: Human immunodeficiency virus 1, NL4.3, CCRF-CEM, 192 h
Method in brief: (§1)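 CD4+ T-lymphoblastoid CEM-GFP cells were infected with HIV-1 NL4-3 at MOI 0.05, following the lab's published protocol. Cells were then exposed to each compound at a concentration found non-cytotoxic by MTT and kept up to 8 days post infection. Virus was read out by p24 antigen-capture ELISA. IC50 is the concentration giving 50% protection of cells from virus (n = 3).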

[2] = system: Human immunodeficiency virus 1; assay: Antiviral activity against Human immunodeficiency virus 1 NL4.3 infected human CEM cells expressing GFP at 27.42 uM measured up to 8 days postinfection by p24 antigen capture ELISA; format: functional; conditions: Human immunodeficiency virus 1, NL4.3, CCRF-CEM, 192 h; method in brief: as §1
[3] = system: Human immunodeficiency virus 1; assay: Antiviral activity against Human immunodeficiency virus 1 NL4.3 infected human CEM cells expressing GFP measured up to 8 days postinfection by p24 antigen capture ELISA; format: functional, organism-based; conditions: Human immunodeficiency virus 1, NL4.3, CCRF-CEM, 192 h; method in brief: as §1
[4] = Therapeutic index, ratio of CC50 for human CEM cells expressing GFP to IC50 for Human immunodeficiency virus 1 NL4.3; format: cell-based, CCRF-CEM; conditions: read-out: Ratio CC50/IC50
[5] = Cytotoxicity against human CEM cells expressing GFP after 48 to 72 hrs by MTT assay; format: cell-based; conditions: CEM cells expressing GFP (CCRF-CEM)
Method in brief: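 MTT cell-viability kit used per the manufacturer's protocol. CEM-GFP cells were seeded at 2 × 10⁴ cells/well and given compound at a range of concentrations, with untreated wells as controls. Formazan was solubilized and read at 540 nm. CC50 is the concentration reducing cell proliferation by 50% (n = 3).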

[6] = system: Human immunodeficiency virus 1; assay: Antiviral activity against Human immunodeficiency virus 1 NL4.3 infected human CEM cells expressing GFP at 35.17 uM measured day 8 on post infection by p24 antigen capture ELISA; format: functional; conditions: Human immunodeficiency virus 1, NL4.3, CCRF-CEM, 192 h; method in brief: as §1
[7] = system: Human immunodeficiency virus 1; assay: Antiviral activity against Human immunodeficiency virus 1 NL4.3 infected human CEM cells expressing GFP at 30.56 uM measured up to 8 days postinfection by p24 antigen capture ELISA; format: functional; conditions: Human immunodeficiency virus 1, NL4.3, CCRF-CEM, 192 h; method in brief: as §1
[8] = system: Human immunodeficiency virus 1; assay: Antiviral activity against Human immunodeficiency virus 1 NL4.3 infected human CEM cells expressing GFP at 43.29 uM measured up to 8 days postinfection by p24 antigen capture ELISA; format: functional; conditions: Human immunodeficiency virus 1, NL4.3, CCRF-CEM, 192 h; method in brief: as §1
[9] = system: Human immunodeficiency virus 1; assay: Antiviral activity against Human immunodeficiency virus 1 NL4.3 infected human CEM cells expressing GFP at 14.98 uM measured up to 8 days postinfection by p24 antigen capture ELISA; format: functional; conditions: Human immunodeficiency virus 1, NL4.3, CCRF-CEM, 192 h; method in brief: as §1
[10] = system: Human immunodeficiency virus 1; assay: Antiviral activity against Human immunodeficiency virus 1 NL4.3 infected human CEM cells expressing GFP at 8.41 uM measured up to 8 days postinfection by p24 antigen capture ELISA; format: functional; conditions: Human immunodeficiency virus 1, NL4.3, CCRF-CEM, 192 h; method in brief: as §1
[11] = system: Human immunodeficiency virus 1; assay: Antiviral activity against Human immunodeficiency virus 1 NL4.3 infected human CEM cells expressing GFP at 1.84 uM measured up to 8 days postinfection by p24 antigen capture ELISA; format: functional; conditions: Human immunodeficiency virus 1, NL4.3, CCRF-CEM, 192 h; method in brief: as §1
[12] = system: Human immunodeficiency virus 1; assay: Antiviral activity against Human immunodeficiency virus 1 NL4.3 infected human CEM cells expressing GFP at 1.68 uM measured up to 8 days postinfection by p24 antigen capture ELISA; format: functional; conditions: Human immunodeficiency virus 1, NL4.3, CCRF-CEM, 192 h; method in brief: as §1
[13] = system: Human immunodeficiency virus 1; assay: Antiviral activity against Human immunodeficiency virus 1 NL4.3 infected human CEM cells expressing GFP at 65.93 uM measured up to 8 days postinfection by p24 antigen capture ELISA; format: functional; conditions: Human immunodeficiency virus 1, NL4.3, CCRF-CEM, 192 h; method in brief: as §1
[14] = system: Human immunodeficiency virus 1; assay: Antiviral activity against Human immunodeficiency virus 1 NL4.3 infected human CEM cells expressing GFP at 59.80 uM measured up to 8 days postinfection by p24 antigen capture ELISA; format: functional; conditions: Human immunodeficiency virus 1, NL4.3, CCRF-CEM, 192 h; method in brief: as §1
[15] = system: Human immunodeficiency virus 1; assay: Antiviral activity against Human immunodeficiency virus 1 NL4.3 infected human CEM cells expressing GFP at 12.30 uM measured up to 8 days postinfection by p24 antigen capture ELISA; format: functional; conditions: Human immunodeficiency virus 1, NL4.3, CCRF-CEM, 192 h; method in brief: as §1
[16] = system: Human immunodeficiency virus 1; assay: Antiviral activity against Human immunodeficiency virus 1 NL4.3 infected human CEM cells expressing GFP at 18.58 uM measured up to 8 days postinfection by p24 antigen capture ELISA; format: functional; conditions: Human immunodeficiency virus 1, NL4.3, CCRF-CEM, 192 h; method in brief: as §1
[17] = system: Human immunodeficiency virus 1; assay: Antiviral activity against Human immunodeficiency virus 1 NL4.3 infected human CEM cells expressing GFP at 19.60 uM measured up to 8 days postinfection by p24 antigen capture ELISA; format: functional; conditions: Human immunodeficiency virus 1, NL4.3, CCRF-CEM, 192 h; method in brief: as §1
[18] = system: Human immunodeficiency virus 1; assay: Antiviral activity against Human immunodeficiency virus 1 NL4.3 infected human CEM cells expressing GFP at 1.59 uM measured up to 8 days postinfection by p24 antigen capture ELISA; format: functional; conditions: Human immunodeficiency virus 1, NL4.3, CCRF-CEM, 192 h; method in brief: as §1
[19] = system: Human immunodeficiency virus 1; assay: Antiviral activity against Human immunodeficiency virus 1 NL4.3 infected human CEM cells expressing GFP at 23.36 uM measured up to 8 days postinfection by p24 antigen capture ELISA; format: functional; conditions: Human immunodeficiency virus 1, NL4.3, CCRF-CEM, 192 h; method in brief: as §1
[20] = system: Human immunodeficiency virus 1; assay: Antiviral activity against Human immunodeficiency virus 1 NL4.3 infected human CEM cells expressing GFP at 22.30 uM measured up to 8 days postinfection by p24 antigen capture ELISA; format: functional; conditions: Human immunodeficiency virus 1, NL4.3, CCRF-CEM, 192 h; method in brief: as §1
[21] = system: Human immunodeficiency virus 1; assay: Antiviral activity against Human immunodeficiency virus 1 NL4.3 infected human CEM cells expressing GFP at 16.73 uM measured up to 8 days postinfection by p24 antigen capture ELISA; format: functional; conditions: Human immunodeficiency virus 1, NL4.3, CCRF-CEM, 192 h; method in brief: as §1
[22] = system: Human immunodeficiency virus 1; assay: Antiviral activity against Human immunodeficiency virus 1 NL4.3 infected human CEM cells expressing GFP at 31.12 uM measured up to 8 days postinfection by p24 antigen capture ELISA; format: functional; conditions: Human immunodeficiency virus 1, NL4.3, CCRF-CEM, 192 h; method in brief: as §1
[23] = Solubility of the compound; format: physicochemical
[24] = system: Human immunodeficiency virus 1; assay: Antiviral activity against Human immunodeficiency virus 1 NL4.3 infected human CEM cells expressing GFP at 24.48 uM measured up to 8 days postinfection by p24 antigen capture ELISA; format: functional; conditions: Human immunodeficiency virus 1, NL4.3, CCRF-CEM, 192 h; method in brief: as §1
[25] = system: Human immunodeficiency virus 1; assay: Antiviral activity against Human immunodeficiency virus 1 NL4.3 infected human CEM cells expressing GFP at […] uM measured up to 8 days postinfection by p24 antigen capture ELISA; format: functional; conditions: Human immunodeficiency virus 1, NL4.3, CCRF-CEM, 192 h
[26] = system: Human immunodeficiency virus 1; assay: Antiviral activity against Human immunodeficiency virus 1 NL4.3 infected human CEM cells expressing GFP at 20.20 uM measured up to 8 days postinfection by p24 antigen capture ELISA; format: functional; conditions: Human immunodeficiency virus 1, NL4.3, CCRF-CEM, 192 h; method in brief: as §1
[27] = system: Human immunodeficiency virus 1; assay: Antiviral activity against Human immunodeficiency virus 1 NL4.3 infected human CEM cells expressing GFP at 23.51 uM measured up to 8 days postinfection by p24 antigen capture ELISA; format: functional; conditions: Human immunodeficiency virus 1, NL4.3, CCRF-CEM, 192 h; method in brief: as §1
[28] = system: Human immunodeficiency virus 1; assay: Antiviral activity against Human immunodeficiency virus 1 NL4.3 infected human CEM cells expressing GFP at 4.98 uM measured up to 8 days postinfection by p24 antigen capture ELISA; format: functional; conditions: Human immunodeficiency virus 1, NL4.3, CCRF-CEM, 192 h
Method in brief: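 Human CD4+ T-cell line CEM-GFP infected with HIV-1 NL4.3 at MOI 0.05, then incubated with compound at a non-cytotoxic concentration (chosen from a prior MTT viability assay in CEM-GFP) for up to 8 days post-infection. Protection is read by p24 antigen capture ELISA, n = 3.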

Row | IC50 [3] | Structure (SMILES) | selectivity ratio [4] | CC50 [5] | further results
1 | 11.6 µM | C#CCOc1c(CC#C)c(O)nc2ccccc12 | 12.7 | 147 µM | inhibition at 27.42 µM [2]: 92.4%
2 | 19.3 µM | C#CCOc1cc(O)nc2ccccc12 | 5.3 | 103 µM | inhibition at 35.17 µM [6]: 65.1%
3 | 8.95 µM | CC(C)=CCOc1cc(O)nc2ccccc12 | 8.64 | 77.4 µM | inhibition at 30.56 µM [7]: 95.5%
4 | 3.89 µM | CC(C)CCOc1cc(O)nc2ccccc12 | 29.5 | 115 µM | inhibition at 43.29 µM [8]: 76.7%
5 | 2.35 µM | CC(C)=CCC1(CC=C(C)C)C(=O)Nc2ccccc2C1=O | 26.6 | 62.6 µM | inhibition at 8.41 µM [10]: 96%
6 | 34.4 µM | CCCCOc1c(CCCC)c(O)nc2ccccc12 | 5.56 | 192 µM | inhibition at 65.93 µM [13]: 81%
7 | 34.9 µM | CC(C)CCOc1c(CCC(C)C)c(O)nc2ccccc12 | 4.59 | 160 µM | inhibition at 59.8 µM [14]: 88.6%
8 | 16.7 µM | CCCC1(CCC)C(=O)Nc2ccccc2C1=O | 6.78 | 113 µM | inhibition at 24.48 µM [24]: 74.7%
9 | 3.23 µM | CC(C)=CCCC1(CCC=C(C)C)C(=O)Nc2ccccc2C1=O | 20.9 | 67.4 µM | inhibition at 12.3 µM [15]: 82%
10 | 8.76 µM | CC(C)=CCCOc1c(CCC=C(C)C)c(O)nc2ccccc12 | 11.8 | 103 µM | inhibition at 23.07 µM [25]: 68.3%
11 | 3.8 µM | CC(C)=CCOc1c(CC=C(C)C)c(O)nc2ccccc12 | 18.7 | 71.2 µM | inhibition at 20.2 µM [26]: 87.5%
12 | 2.99 µM | C=CC(C)(C)C1(CC=C(C)C)C(=O)Nc2ccccc2C1=O (stereo not given) [BUCHAPINE] | 18.7 | 55.9 µM | inhibition at 23.51 µM [27]: 80.1%

More lines, now with the values behind:

Row | Structure (SMILES) | IC50 [3] | selectivity ratio [4] | CC50 [5] | further results
13 | C=CCOc1cc(OCCC=C(C)C)c2ccccc2n1 |  |  |  | inhibition at 21.2 µM [1]: 16%
14 | C#CCOc1cc(OCC=C(C)C)nc2ccccc12 |  |  |  | inhibition at 14.98 µM [9]: 2.56%
15 | C=CCOc1cc(OCCC(C)C)c2ccccc2n1 |  |  |  | inhibition at 1.84 µM [11]: 23%
16 | CC(C)=CCOc1cc(OCCC(C)C)c2ccccc2n1 |  |  |  | inhibition at 1.68 µM [12]: 31.2%
17 | CC(C)=CCCOc1cc(OCCC=C(C)C)c2ccccc2n1 |  |  |  | inhibition at 12.3 µM [15]: 32.7%
18 | C#CCOc1cc(OCCC(C)C)nc2ccccc12 |  |  |  | inhibition at 18.58 µM [16]: 56.4%
19 | C#CCOc1cc(OCCCC)nc2ccccc12 |  |  |  | inhibition at 19.6 µM [17]: 56.4%
20 | CC(C)=CCCOc1cc(OCCC(C)C)c2ccccc2n1 |  |  |  | inhibition at 1.59 µM [18]: 15%
21 | CC(C)CCOc1cc(OCc2ccccc2)nc2ccccc12 |  |  |  | inhibition at 23.36 µM [19]: 47%
22 | C=CCOc1cc(OCC=C(C)C)c2ccccc2n1 |  |  |  | inhibition at 22.3 µM [20]: 35%
23 | C#CCOc1cc(OCC=C)nc2ccccc12 |  |  |  | inhibition at 16.73 µM [21]: 16.1%
24 | C=CCC1(CC=C)C(=O)Nc2ccccc2C1=O |  |  |  | inhibition at 31.12 µM [22]: 44.3%
25 | CCCCC1(CCCC)C(=O)Nc2ccccc2C1=O |  |  |  | solubility [23]: Insoluble
26 | CC(C)Oc1c(C(C)C)c(O)nc2ccccc12 |  |  |  | solubility [23]: Insoluble
27 | CCCCCCCCOc1cc(OCCCCCCCC)c2ccccc2n1 |  |  |  | solubility [23]: Insoluble
28 | Cc1cn([C@H]2C[C@H](N=[N+]=[N-])[C@@H](CO)O2)c(=O)[nH]c1=O [ZIDOVUDINE] | 1.04 µM |  |  | inhibition at 4.98 µM [28]: 89.8%
